# High-throughput results from PubChem.
# ZTA counter – ZTA (EBV) inhibition in EBNA-1 counter-screen; ZTA-DNA binding, fluorescence polarization; inhibition, % at 11 µM; 320,000 compounds, 0.15% hits; AID 2234; in the data active means inhibition above about 33%
# Apaf1 inhib – human Apaf-1 inhibition. O14727. reconstituted apoptosome caspase-3 activity, DEVD-Rh110 fluorescence. inhibition, % at 20 µM. 330,000 compounds, 0.71% hits; active means inhibition of at least 40% at 20 µM;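 further: plate controls were DMSO wells for no effect and DEVD-CHO caspase inhibitor wells for full effect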
# Target sequence (O14727 whole entry, looked up): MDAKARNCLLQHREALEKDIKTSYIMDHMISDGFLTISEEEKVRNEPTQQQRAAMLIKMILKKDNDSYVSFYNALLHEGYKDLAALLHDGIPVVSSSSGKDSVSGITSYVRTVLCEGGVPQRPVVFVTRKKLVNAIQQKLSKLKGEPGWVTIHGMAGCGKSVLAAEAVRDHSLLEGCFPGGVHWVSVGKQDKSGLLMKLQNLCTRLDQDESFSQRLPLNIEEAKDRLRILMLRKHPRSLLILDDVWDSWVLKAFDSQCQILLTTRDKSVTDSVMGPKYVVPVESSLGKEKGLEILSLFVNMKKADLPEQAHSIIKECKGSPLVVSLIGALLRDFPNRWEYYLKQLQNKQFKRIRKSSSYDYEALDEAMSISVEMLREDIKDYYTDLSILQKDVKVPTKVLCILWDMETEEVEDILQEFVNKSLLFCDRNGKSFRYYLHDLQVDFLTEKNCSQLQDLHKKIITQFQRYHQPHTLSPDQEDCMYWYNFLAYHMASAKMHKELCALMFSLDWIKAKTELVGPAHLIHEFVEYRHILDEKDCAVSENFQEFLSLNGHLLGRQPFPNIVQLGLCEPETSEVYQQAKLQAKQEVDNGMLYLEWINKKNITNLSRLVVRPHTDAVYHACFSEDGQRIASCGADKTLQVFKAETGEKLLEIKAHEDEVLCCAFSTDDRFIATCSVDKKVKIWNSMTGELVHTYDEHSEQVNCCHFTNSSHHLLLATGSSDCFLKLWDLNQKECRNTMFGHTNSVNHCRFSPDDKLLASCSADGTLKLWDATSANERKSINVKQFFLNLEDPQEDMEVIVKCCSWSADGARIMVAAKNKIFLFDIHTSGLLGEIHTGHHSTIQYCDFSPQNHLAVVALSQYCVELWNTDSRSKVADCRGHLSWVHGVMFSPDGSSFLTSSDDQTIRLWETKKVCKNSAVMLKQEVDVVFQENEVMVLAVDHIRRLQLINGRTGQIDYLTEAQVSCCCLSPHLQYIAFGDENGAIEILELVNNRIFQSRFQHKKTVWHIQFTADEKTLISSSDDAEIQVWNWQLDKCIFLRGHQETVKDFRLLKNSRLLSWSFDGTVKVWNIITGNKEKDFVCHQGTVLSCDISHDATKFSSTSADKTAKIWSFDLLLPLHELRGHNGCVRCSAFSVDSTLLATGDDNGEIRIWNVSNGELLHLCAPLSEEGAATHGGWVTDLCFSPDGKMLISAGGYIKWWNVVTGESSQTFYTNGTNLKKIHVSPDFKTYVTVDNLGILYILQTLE
#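 Material: reconstituted apoptosome with Apaf-1, cytochrome c, caspase-9, procaspase-3, dATP / Buffer or medium: pH 7.5 Hepes buffer with CHAPS, BSA, DTT / Also added: cytochrome c with DEVD-Rh110 / Schedule: compound with Apaf-1, dATP, procaspase-3 30 min, then 50 min reaction, room temperature / Technique: rhodamine 110 fluorescence at Ex 480/Em 540 nm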
# GSTO1 inh – blocks human GSTO1 in RBBP9 counter-screen; 300,000 compounds, 1.1% hits; P78417; inhibition, % at 5.96 µM; AID 1974; recombinant GSTO1, activity-based probe fluorescence polarization;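 active means inhibition above the campaign mean inhibition plus 3 SD, cut at about 35% in these data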;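 further: 0% = GSTO1-1 with DMSO and 100% = wells lacking GSTO1-1 enzyme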
# proCasp3 act – activates human procaspase-3; P42574; recombinant procaspase-3 D3A, Ac-DEVD-pNA absorbance 405 nm; activation, % at 8.5 µM; 330,000 compounds, 0.11% hits; AID 463141;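 active means activation above the mean of all tested compounds plus 3 SD, cut at about 21% in these data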;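 further: 0% = DMSO alone and 100% = DMSO wells spiked with extra 5 µM PC-3 D3A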
#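 Assay system: Procaspase-3 D3A mutant, all three cleavage aspartates alanine. Buffer or medium: Zinc-free HEPES saline buffer with Triton X-100. Times: 1 h compound preincubation, 2 h substrate hydrolysis at 25 °C. Measured by: 405 nm absorbance of p-nitroaniline, reads at 0 and 120 min. Read-out basis: percent activation relative to control range. Replicates: singlicate.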
# proCasp7 act – counter-screen for procaspase-3 activators: activators of human procaspase-7; P55210; AID 463210; 330,000 compounds, 0.093% hits; recombinant procaspase-7, Ac-DEVD-pNA absorbance 405 nm; D23A/D198A/D206A triple mutant, cannot self-cleave; scale: DMSO 0, 5 µM enzyme 100; activation, % at 8.5 µM;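 active means percent activation above the screen-wide mean plus 3 SD, cut at about 25% in these data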
#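 Detection: p-Nitroaniline absorbance at 405 nm, read at 0 and 120 min; system: Uncleavable procaspase-7 mutant enzyme; evaluation: % activation from two-timepoint absorbance difference, scaled to controls; times: 1 h enzyme–compound preincubation and 2 h substrate reaction, both 25 °C; buffer or medium: Zinc-free HEPES pH 7.4 with 300 mM NaCl, 0.01% Triton X-100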
# EBNA-1 inh – blocks EBNA-1 binding to DNA. EBNA-1 DNA binding, fluorescence polarization. inhibition, % at 14.8 µM. 300,000 compounds, 0.34% hits; in the data active means inhibition above about 28%
# Apaf-1 inh conf – confirmation of Apaf-1 inhibitors. inhibition, % at 20 µM. reconstituted apoptosome, caspase-3 DEVD-Rh110 fluorescence. 1,800 compounds, 25% hits. shares compounds with Apaf1 inhib. AID 504614;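 active means mean inhibition of at least 40% at 20 µM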;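 further: plate controls were DMSO wells for no effect and DEVD-CHO caspase inhibitor control wells for full effect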
# Rh110 interf inh – interferes with Rh110 fluorescence, flagging false Apaf-1 inhibitors | Rh110 fluorescence interference, quenched caspase reaction | 1,800 tested, under 10 active | activation (fluorescence interference), % at 20 µM | shares compounds with Apaf1 inhib | AID 504615;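 active means signal rise of 40% or more at 20 µM, treated as a fluorescence artifact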
# Apaf1 inh interf – Apaf-1 inhibitor counter-screen fluorescence artifact | AID 588538 | shares compounds with Apaf1 inhib | IC50, µM | fluorescence interference counterscreen, Apaf-1 assay format | 460 tested, under 10 active; call rule not given here
# * marks the source's active call; other numbers are inactive results; · = no result shown. Only some compounds are listed: those with a hit (about 1.8% of all), similar ones and a draw of the others.
SMILES,ZTA counter,Apaf1 inhib,GSTO1 inh,proCasp3 act,proCasp7 act,EBNA-1 inh,Apaf-1 inh conf,Rh110 interf inh,others
Cn1cc(C(=O)c2ccc(Cl)cc2Cl)cc1C(=O)N/N=C(\N)COc1ccc(Cl)cc1Cl,7,8,-38,0,7,2,·,·,
O=C(c1cc(S(=O)(=O)N2CCN(c3ccccc3)CC2)ccc1Cl)N1CCCCCCC1,15,22,4,1,2,-3,·,·,
CCC(=O)Nc1cccc(-c2nc3ccc(C)cc3o2)c1,-20,2,-4,6,-4,-8,·,·,
Cc1ccccc1NC(=S)NCc1ccc2c(c1)cc(C)n2C,3,7,3,-4,-11,-10,·,·,
C[C@@H]1[C@H]2[C@@H]3CC[C@@H](C3)[C@H]2CN[C@H]1c1cn(Cc2ccccc2)c2ccccc12,·,62*,·,-6,-8,·,15,13,
Cc1ccc2nc(NC(=O)COC(=O)CSc3nc(C)cc(C)n3)sc2c1,2,-8,9,1,-12,-2,·,·,
COc1ccc(OC)c2c1cc(C(=O)N[C@H](C(=O)N1CCC[C@H]1C(=O)O)C(C)C)n2C,-5,52*,11,-3,-2,4,26,4,
COc1ccc(S(=O)(=O)N2CCCCCC2)cc1NC(=O)CN1C(=O)CNC1=O,·,-4,·,4,11,·,·,·,
CN1CCc2c(C#N)c(N3CCCCC3)nc(NCc3ccccc3)c2C1,-4,52*,6,-5,-19,2,21,11,
Cc1c(CCC(C)C)c(=O)n2c([nH]c3ccccc32)c1C#N,7,60*,-13,5,3,0,65*,-2,Apaf1 inh interf=>100
O/N=C/c1cccc[n+]1CCCCCC[n+]1ccccc1/C=N/O,·,3,·,·,·,·,·,·,
CC1(C)OC(C)(C)/C(=C/Nc2ccc(O)cc2)C1=O,13,48*,25,-4,-3,13,14,-3,
CC(C)Cc1nc(SCC(=O)Nc2nnc(CC(C)C)s2)n[nH]1,1,11,9,-3,-2,0,·,·,
COc1ccc(OCc2cc(C(=O)NC3CCOCC3)no2)c2ccccc12,-6,41*,23,7,8,0,37,-3,
CCCCNc1c(-c2ccc(OC)c(Sc3ccc(OC)cc3)c2)nc2cnccn12,·,43*,·,-4,-11,·,22,7,
O=C(COc1coc(CN2CCN(c3ccc(F)cc3)CC2)cc1=O)NCC1CCCO1 (configuration not stated),6,-6,5,0,-1,3,·,·,
O=C(c1cccc(S(=O)(=O)NCc2ccccc2)c1)N1CCN(c2cccc(C(F)(F)F)c2)CC1,8,44*,-5,5,6,-2,40,2,
O=C(NC1CC1)C1CC(=O)N(c2cccc(Cl)c2)C1 (configuration not stated),-18,4,4,-5,4,-3,·,·,
CCCCCCCNC(=O)C1(CC2CC(c3ccc(Cl)cc3)=NO2)CCNCC1 (configuration not stated),15,41*,-3,2,-7,8,30,9,
C[C@H](CO)N1C[C@H](C)[C@@H](CN(C)CC2CC2)Oc2c(NC(=O)Cc3ccccc3)cccc2C1=O,·,8,·,-1,2,·,·,·,
CC(C)N(Cc1cc2ccccc2[nH]c1=O)C(=O)C1CCCCC1,-8,57*,-8,-7,-1,-8,65*,6,Apaf1 inh interf=>100
